# Results: ChEMBL document CHEMBL5696442, “Discovery of type II inhibitors of TGFβ-activated kinase 1 (TAK1) and mitogen-activated protein kinase kinase kinase kinase 2 (MAP4K2)” (J Med Chem, 2015)
# Activity calls are given as the source filed them. No cut-off for these calls is given here.
# Tests used:
# [1] = target: Serine/threonine-protein kinase 26 (Homo sapiens) (UniProt Q9P289); experiment: Inhibition of MST4 ACT labeling site in human A-375 cells at 5 uM by KiNativ Profiling analysis relative to control; assay type: cell-based
# Serine/threonine-protein kinase 26 (Homo sapiens), sequence (Q9P289 2-416 limits assumed): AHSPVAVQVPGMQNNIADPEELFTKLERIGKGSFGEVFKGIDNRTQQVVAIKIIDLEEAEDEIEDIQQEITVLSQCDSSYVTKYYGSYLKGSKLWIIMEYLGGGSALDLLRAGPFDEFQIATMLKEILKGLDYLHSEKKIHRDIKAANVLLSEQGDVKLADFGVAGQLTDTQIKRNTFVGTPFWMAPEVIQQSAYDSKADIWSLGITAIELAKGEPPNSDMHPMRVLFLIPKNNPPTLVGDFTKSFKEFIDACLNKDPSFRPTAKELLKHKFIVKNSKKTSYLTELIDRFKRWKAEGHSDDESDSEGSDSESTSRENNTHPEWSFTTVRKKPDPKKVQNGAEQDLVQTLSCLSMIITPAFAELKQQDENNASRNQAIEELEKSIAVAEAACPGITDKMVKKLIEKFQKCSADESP
# [2] = target: T1, Serine/threonine-protein kinase Nek9 (Homo sapiens) (UniProt Q8TD19); experiment: Inhibition of NEK9 ACT labeling site in human A-375 cells at 0.5 uM by KiNativ Profiling analysis relative to control; assay type: cell-based
# T1 sequence (whole entry): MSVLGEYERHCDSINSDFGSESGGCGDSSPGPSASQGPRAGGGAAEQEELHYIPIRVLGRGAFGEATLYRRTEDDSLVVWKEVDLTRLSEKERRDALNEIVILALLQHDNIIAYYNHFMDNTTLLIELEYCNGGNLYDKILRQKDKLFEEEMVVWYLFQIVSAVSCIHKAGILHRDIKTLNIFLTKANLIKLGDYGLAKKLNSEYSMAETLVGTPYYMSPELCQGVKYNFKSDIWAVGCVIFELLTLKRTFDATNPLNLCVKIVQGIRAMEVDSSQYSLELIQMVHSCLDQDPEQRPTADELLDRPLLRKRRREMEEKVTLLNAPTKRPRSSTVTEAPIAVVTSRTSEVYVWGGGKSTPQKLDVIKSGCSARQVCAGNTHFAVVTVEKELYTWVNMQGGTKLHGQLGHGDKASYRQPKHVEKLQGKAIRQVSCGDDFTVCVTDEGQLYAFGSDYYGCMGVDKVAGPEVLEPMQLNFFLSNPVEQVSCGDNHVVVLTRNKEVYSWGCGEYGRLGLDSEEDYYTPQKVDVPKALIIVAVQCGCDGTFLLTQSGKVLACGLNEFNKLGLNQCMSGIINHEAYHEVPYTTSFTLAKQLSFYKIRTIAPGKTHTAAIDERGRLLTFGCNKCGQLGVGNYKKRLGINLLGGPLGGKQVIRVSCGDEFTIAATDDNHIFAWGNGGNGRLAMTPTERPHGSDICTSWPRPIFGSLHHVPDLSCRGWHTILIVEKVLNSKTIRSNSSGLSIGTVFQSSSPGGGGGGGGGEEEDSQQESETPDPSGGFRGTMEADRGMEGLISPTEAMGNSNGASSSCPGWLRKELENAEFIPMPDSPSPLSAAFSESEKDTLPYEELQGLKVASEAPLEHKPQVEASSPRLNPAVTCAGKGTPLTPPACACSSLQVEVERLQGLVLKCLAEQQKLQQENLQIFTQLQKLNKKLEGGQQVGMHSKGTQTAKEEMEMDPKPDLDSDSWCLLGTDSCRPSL
# [3] = target: Serine/threonine-protein kinase MARK2 (Homo sapiens) (UniProt Q7KZI7); experiment: Inhibition of MARK2 Lys1 labeling site in human A-375 cells at 0.05 uM by KiNativ Profiling analysis relative to control; assay type: cell-based
# [4] = target: T2, Phosphatidylinositol 5-phosphate 4-kinase type-2 alpha (Homo sapiens) (UniProt P48426); experiment: Inhibition of PIP4K2A ATP labeling site in human A-375 cells at 0.5 uM by KiNativ Profiling analysis relative to control; assay type: cell-based
# T2 sequence (whole entry): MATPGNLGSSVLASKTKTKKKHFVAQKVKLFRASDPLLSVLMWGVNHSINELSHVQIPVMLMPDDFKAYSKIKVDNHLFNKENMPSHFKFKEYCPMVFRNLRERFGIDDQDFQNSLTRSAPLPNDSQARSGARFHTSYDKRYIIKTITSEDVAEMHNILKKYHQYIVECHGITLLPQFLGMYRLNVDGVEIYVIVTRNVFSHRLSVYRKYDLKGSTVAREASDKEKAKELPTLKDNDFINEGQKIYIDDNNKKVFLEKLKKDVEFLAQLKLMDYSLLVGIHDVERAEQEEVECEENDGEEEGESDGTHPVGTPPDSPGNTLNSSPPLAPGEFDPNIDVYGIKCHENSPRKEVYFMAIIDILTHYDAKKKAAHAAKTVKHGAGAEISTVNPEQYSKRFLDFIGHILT
# [5] = target: Proto-oncogene tyrosine-protein kinase Src (Homo sapiens, UniProt P12931); experiment: Inhibition of SRC ACT labeling site in human A-375 cells at 0.5 uM by KiNativ Profiling analysis relative to control; assay type: cell-based
# Proto-oncogene tyrosine-protein kinase Src, sequence (P12931 2-536 limits assumed): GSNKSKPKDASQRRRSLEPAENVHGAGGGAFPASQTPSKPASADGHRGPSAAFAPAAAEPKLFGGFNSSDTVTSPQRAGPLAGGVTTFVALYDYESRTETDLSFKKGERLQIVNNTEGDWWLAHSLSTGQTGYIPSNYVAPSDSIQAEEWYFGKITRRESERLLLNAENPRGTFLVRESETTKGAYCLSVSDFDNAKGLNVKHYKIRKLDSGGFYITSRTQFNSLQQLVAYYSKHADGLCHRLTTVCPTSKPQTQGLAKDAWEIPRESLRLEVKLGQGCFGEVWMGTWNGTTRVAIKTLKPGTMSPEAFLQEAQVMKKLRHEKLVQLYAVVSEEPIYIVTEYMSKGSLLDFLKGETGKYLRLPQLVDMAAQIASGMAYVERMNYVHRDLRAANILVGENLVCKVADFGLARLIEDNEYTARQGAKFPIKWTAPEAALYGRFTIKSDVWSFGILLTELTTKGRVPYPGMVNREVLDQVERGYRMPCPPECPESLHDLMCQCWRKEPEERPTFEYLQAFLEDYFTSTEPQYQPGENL
# [6] = target: Tyrosine-protein kinase Lyn (Homo sapiens, UniProt P07948); experiment: Inhibition of LYN Lys1 labeling site in human A-375 cells at 5 uM by KiNativ Profiling analysis relative to control; assay type: cell-based
# [7] = target: Serine/threonine-protein kinase 26 (Homo sapiens) (UniProt Q9P289); experiment: Inhibition of MST4 Lys2 labeling site in human A-375 cells at 0.05 uM by KiNativ Profiling analysis relative to control; assay type: cell-based
# [8] = target: MAP/microtubule affinity-regulating kinase 3 (Homo sapiens) (UniProt P27448); experiment: Inhibition of MARK3 Lys2 labeling site in human A-375 cells at 5 uM by KiNativ Profiling analysis relative to control; assay type: cell-based
# MAP/microtubule affinity-regulating kinase 3 (Homo sapiens), sequence (P27448 whole entry, looked up): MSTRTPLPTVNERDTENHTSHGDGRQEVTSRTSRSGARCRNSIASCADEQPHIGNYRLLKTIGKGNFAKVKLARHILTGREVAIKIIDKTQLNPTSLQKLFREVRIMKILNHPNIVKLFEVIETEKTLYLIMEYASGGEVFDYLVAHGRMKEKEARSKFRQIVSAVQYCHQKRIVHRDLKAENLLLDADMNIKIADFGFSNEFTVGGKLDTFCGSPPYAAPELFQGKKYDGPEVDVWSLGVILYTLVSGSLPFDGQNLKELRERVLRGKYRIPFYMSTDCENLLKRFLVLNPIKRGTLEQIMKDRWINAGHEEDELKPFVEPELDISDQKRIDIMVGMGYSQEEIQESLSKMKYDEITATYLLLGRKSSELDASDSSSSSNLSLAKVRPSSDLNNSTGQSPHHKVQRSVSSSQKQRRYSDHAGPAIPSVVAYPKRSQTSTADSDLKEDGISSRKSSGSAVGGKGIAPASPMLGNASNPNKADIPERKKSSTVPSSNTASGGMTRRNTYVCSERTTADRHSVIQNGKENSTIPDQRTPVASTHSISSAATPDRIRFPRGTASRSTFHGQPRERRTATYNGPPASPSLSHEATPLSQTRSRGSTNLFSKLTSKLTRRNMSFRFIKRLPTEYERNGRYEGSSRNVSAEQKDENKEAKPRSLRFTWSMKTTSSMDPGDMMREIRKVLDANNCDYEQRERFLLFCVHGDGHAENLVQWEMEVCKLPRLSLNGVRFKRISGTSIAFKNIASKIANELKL
# [9] = target: Interferon-induced, double-stranded RNA-activated protein kinase (Homo sapiens) (UniProt P19525); experiment: Inhibition of PKR Lys2 labeling site in human A-375 cells at 0.5 uM by KiNativ Profiling analysis relative to control; assay type: cell-based
# [10] = target: Tyrosine-protein kinase Fer (Homo sapiens, UniProt P16591); experiment: Inhibition of FER Lys1 labeling site harbouring DKTSVAVKTCKEDLPQELK in human A-375 cells at 5 uM by KiNativ Profiling analysis relative to control; assay type: cell-based
# Tyrosine-protein kinase Fer, sequence (P16591 whole entry, looked up): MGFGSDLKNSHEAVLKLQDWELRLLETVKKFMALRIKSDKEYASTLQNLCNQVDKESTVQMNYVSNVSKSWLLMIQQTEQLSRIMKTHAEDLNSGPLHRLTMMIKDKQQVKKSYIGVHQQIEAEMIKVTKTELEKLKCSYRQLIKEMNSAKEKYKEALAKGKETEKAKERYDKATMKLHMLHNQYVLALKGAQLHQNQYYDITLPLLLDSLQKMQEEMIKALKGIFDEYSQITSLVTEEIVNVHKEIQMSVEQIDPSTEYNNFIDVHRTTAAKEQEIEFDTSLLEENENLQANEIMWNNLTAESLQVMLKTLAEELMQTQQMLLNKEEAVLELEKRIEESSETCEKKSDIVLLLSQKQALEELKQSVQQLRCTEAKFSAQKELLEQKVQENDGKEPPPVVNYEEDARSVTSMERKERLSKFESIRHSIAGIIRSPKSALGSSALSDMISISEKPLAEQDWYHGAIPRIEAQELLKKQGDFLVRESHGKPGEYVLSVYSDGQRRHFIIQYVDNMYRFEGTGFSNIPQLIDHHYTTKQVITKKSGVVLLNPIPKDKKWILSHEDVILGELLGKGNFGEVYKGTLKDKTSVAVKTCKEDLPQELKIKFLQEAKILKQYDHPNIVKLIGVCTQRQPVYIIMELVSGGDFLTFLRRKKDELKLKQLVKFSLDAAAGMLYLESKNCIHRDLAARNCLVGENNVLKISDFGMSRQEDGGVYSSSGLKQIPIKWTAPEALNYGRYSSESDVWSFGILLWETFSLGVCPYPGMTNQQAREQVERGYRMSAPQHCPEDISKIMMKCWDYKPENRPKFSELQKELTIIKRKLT
# [11] = Cmax in Swiss albino mouse at 10 mg/kg, po measured upto 24 hrs by LC/MS/MS analysis; assay type: ADME, organism-based; conditions: in vivo
# [12] = target: Cyclin-dependent kinase 16 (Homo sapiens) (UniProt Q00536); experiment: Inhibition of PFTAIRE1 Lys1 labeling site in human A-375 cells at 0.5 uM by KiNativ Profiling analysis relative to control; assay type: cell-based
# [13] = target: Tyrosine-protein kinase CSK (Homo sapiens, UniProt P41240); experiment: Inhibition of CSK (unknown origin) ACT labeling site by KiNativ Profiling analysis
# Tyrosine-protein kinase CSK, sequence (P41240 whole entry): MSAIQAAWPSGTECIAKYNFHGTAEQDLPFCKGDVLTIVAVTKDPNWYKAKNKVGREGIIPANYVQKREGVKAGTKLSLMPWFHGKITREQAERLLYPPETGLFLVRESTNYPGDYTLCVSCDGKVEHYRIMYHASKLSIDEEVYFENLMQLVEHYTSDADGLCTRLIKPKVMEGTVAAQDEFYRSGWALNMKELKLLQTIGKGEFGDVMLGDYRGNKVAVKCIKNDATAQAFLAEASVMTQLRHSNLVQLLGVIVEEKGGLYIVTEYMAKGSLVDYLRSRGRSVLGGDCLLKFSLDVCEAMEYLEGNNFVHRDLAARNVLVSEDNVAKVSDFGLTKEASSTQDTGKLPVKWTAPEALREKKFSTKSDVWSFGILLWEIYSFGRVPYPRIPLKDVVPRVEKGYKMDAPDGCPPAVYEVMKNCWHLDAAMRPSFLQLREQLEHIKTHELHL
# [14] = target: TRAF2 and NCK-interacting protein kinase (Homo sapiens) (UniProt Q9UKE5); experiment: Inhibition of ZC2 Lys2 labeling site in human Huh-7 cell lysate at 1 uM by KiNativ Profiling analysis relative to control; assay type: subcellular
# TRAF2 and NCK-interacting protein kinase (Homo sapiens), sequence (Q9UKE5 whole entry, looked up): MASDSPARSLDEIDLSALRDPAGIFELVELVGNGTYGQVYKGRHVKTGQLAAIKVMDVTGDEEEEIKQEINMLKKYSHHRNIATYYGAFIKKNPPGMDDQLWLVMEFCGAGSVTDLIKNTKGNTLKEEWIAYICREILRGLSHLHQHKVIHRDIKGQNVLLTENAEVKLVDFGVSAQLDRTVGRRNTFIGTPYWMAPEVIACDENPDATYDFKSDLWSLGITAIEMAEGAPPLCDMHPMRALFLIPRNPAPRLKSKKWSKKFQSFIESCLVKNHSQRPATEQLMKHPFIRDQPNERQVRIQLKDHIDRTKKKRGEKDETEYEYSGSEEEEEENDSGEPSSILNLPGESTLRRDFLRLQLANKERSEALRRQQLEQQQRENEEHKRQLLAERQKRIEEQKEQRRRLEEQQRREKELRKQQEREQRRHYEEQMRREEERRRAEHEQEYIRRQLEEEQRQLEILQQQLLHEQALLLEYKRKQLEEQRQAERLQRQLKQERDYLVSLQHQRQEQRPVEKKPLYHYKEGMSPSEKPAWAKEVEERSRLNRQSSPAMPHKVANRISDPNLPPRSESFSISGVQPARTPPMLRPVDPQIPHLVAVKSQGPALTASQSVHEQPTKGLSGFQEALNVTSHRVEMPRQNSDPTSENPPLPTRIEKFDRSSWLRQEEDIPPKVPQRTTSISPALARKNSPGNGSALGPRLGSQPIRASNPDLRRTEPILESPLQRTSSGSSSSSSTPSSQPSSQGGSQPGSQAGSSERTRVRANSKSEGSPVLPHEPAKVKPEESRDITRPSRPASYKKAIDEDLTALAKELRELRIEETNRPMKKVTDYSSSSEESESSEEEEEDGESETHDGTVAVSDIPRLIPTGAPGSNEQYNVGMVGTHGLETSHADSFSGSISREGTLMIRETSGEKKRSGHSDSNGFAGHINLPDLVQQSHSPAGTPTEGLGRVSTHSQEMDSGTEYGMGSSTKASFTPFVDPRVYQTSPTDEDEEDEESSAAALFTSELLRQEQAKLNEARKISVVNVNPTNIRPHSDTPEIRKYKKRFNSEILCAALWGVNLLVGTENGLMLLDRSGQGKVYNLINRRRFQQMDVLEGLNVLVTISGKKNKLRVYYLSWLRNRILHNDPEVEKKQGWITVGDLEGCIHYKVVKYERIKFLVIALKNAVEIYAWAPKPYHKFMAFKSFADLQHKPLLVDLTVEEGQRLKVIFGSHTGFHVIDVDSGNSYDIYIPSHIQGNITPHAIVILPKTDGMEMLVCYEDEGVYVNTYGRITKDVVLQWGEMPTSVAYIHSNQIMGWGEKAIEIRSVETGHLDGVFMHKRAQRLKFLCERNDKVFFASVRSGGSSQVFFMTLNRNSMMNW
# [15] = target: Mitogen-activated protein kinase 14 (Homo sapiens, UniProt Q16539); experiment: Inhibition of p38 alpha Lys2 labeling site in human Huh-7 cell lysate at 1 uM by KiNativ Profiling analysis relative to control; assay type: subcellular
# [16] = tested on: L929; experiment: Inhibition of TNF alpha induced IKKalpha/beta phosphorylation level in mouse L929 cells at 100 nM preincubated for 30 mins followed by TNF alpha stimulation and measured after 5 mins by Western blot analysis; assay type: functional, cell-based
# Outline: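 Mouse L929 cells were pretreated with compound at 100 nM for 30 min, then stimulated with TNFα for 5 min. Lysates were Western blotted for phospho-IKKα/β, with tubulin as loading control.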
# [17] = target: Mitogen-activated protein kinase 9 (Homo sapiens, UniProt P45984); experiment: Inhibition of JNK2 Lys2 labeling site in human Huh-7 cell lysate at 1 uM by KiNativ Profiling analysis relative to control; assay type: subcellular
# Mitogen-activated protein kinase 9, sequence (P45984 whole entry, looked up): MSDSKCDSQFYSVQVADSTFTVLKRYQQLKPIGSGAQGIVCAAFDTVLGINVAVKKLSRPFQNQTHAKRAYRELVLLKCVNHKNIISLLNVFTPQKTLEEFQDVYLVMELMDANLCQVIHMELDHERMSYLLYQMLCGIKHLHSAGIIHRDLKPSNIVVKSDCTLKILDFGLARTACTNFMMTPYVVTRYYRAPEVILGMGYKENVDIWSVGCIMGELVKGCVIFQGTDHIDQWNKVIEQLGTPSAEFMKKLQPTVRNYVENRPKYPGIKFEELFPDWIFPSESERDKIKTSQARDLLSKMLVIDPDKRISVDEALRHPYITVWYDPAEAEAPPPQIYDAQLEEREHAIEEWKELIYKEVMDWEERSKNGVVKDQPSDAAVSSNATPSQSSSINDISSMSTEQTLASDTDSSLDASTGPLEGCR
Compound,inhibition [1] [%],inhibition [2] [%],inhibition [3] [%],inhibition [4] [%],inhibition [5] [%],inhibition [6] [%],inhibition [7] [%],inhibition [8] [%],inhibition [9] [%],inhibition [10] [%],Cmax [11] [ng/mL],inhibition [12] [%],IC50 [13] [nM],inhibition [14] [%],inhibition [15] [%],inhibition [16],inhibition [17] [%]
CCN1CCN(Cc2ccc(NC(=O)c3ccc(C)c(/C=C/c4cnc5[nH]ccc5c4OC)c3)cc2C(F)(F)F)CC1,13.7,-3.8,3,-5.5,72.6,> 95,9.1,8.9,-9.6,80.3,163,11.9,80.9,,,,
CCN1CCN(Cc2ccc(NC(=O)c3ccc(C)c(Oc4ccnc5[nH]ccc45)c3)cc2C(F)(F)F)CC1,35.1,-2.4,1.2,-0.4,36.5,> 95,-0.7,7.8,-5.5,98.1,316,41.3,56.4,,,,
CNc1cc(Oc2cc(C(=O)Nc3cc(-n4cnc(C)c4)cc(C(F)(F)F)c3)ccc2C)ncn1,,,,,,,,,,,,,,24.1,50.2,inactive,18.4
CNc1cc(Oc2cc(C(=O)Nc3cc(N4CCN(C)CC4)cc(C(F)(F)F)c3)ccc2C)ncn1,,,,,,,,,,,,,,2.7,30.2,inactive,7
